Screening data from PubChem.
Shown are actives, neighbours in structure and some others; about 2.7% of the full set was active somewhere.
PAFAH1B2 FP inh – PAFAH1B2 enzyme inhibitors, primary screen, biochemical, fluorescence polarization, human; Platelet-activating factor acetylhydrolase IB subunit alpha2 (Homo sapiens), P68402; recombinant PAFAH1B2, FP-rhodamine activity probe; inhibition, % at 3.39 µM; 1.2% of 340,000 active;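 active means inhibition above the mean of all tested compounds plus 3 SD, cut at about 24% in these data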;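 further: 0% = enzyme with DMSO and 100% = wells lacking PAFAH1B2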
Target sequence (P68402 whole entry, looked up): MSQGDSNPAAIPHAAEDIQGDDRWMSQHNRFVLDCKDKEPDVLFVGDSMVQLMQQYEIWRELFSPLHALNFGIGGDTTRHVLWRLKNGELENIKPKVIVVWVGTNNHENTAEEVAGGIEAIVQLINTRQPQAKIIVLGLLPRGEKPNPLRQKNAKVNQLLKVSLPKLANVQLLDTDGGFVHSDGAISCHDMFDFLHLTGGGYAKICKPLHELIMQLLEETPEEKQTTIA
PAFAH2 inh – PAFAH2 enzyme inhibitors, primary screen, biochemical, fluorescence polarization, human | recombinant PAFAH2, FP-rhodamine activity probe | 0.99% of 340,000 active | Platelet-activating factor acetylhydrolase 2, cytoplasmic (Homo sapiens), Q99487 | inhibition, % at 3.39 µM;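 active means inhibition above the mean over all tested compounds plus 3 SD, cut at about 30% in these data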;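 further: inhibitors block probe labeling of enzyme so polarization drops; 0% = enzyme with DMSO and 100% = wells lacking PAFAH2 protein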
PAFAH1B3 FP inh – PAFAH1B3 enzyme inhibitors, primary screen, biochemical, fluorescence polarization, human; Platelet-activating factor acetylhydrolase IB subunit alpha1 (Homo sapiens), Q15102; recombinant PAFAH1B3, FP-rhodamine probe; inhibition, % at 3.39 µM; 0.28% of 340,000 active; AID 492972, 2010;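 active means inhibition above the screen-wide average of all tested compounds plus 3 SD, cut at about 25% in these data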;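 further: 0% = enzyme with DMSO only and 100% = wells lacking PAFAH1B3 protein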
Target sequence (Q15102 whole entry, looked up): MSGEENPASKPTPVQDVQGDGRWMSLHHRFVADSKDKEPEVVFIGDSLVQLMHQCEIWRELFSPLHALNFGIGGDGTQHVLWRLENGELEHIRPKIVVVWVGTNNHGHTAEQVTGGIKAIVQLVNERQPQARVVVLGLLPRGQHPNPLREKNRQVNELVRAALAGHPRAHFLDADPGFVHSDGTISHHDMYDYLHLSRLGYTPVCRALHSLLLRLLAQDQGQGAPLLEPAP
pPAFAH inh – pPAFAH enzyme inhibitors, primary screen, biochemical, fluorescence polarization, human. Platelet-activating factor acetylhydrolase (Homo sapiens), Q13093. recombinant pPAFAH, FP-rhodamine probe fluorescence polarization. 1.5% of 330,000 active. inhibition, % at 3.39 µM;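 active means inhibition above the mean inhibition across the screen plus 3 SD, cut at about 25% in these data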;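 further: inhibitors block binding of the rhodamine activity-based probe so polarization drops; 0% = enzyme with DMSO and 100% = wells lacking pPAFAH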
ARFGAP1 inhibitor – inhibitors of rat ARFGAP1 GAP activity, primary screen, biochemical, fluorescence polarization, GDP tracer; ADP-ribosylation factor GTPase-activating protein 1 (Rattus norvegicus), Q62848; Arfgap1-stimulated ARF1 GTP hydrolysis, GDP FP detection; inhibition, % at 16.5 µM; 0.26% of 360,000 active; AID 651572, 2012;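 active means inhibition above a per-plate limit, mean inhibition of low control wells plus 3 SD, cut at about 25% in these data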;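 further: 0% = DMSO wells with enzyme and 100% = wells lacking Arfgap1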
Target sequence (Q62848 1-136 limits assumed): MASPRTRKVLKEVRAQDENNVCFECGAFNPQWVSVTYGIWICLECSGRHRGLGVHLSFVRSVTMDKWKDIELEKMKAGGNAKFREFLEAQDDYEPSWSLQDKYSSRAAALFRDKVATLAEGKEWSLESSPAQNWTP
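Assay system: Rat Arfgap1 GAP domain (His6, aa 1-136), purified enzyme | Buffer or medium: HEPES 25 mM pH 7.5, NaCl 150 mM, MgCl2, DTT | Schedule: GTP hydrolysis reaction 2 h at 25 °C | Signal: FP of antibody-bound GDP Alexa 633 tracer, ex 620/em 688 nm | Measure: Percent inhibition of Arfgap1-stimulated GTP hydrolysis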
ASAP1 GAP inh – inhibitors of human ASAP1 ArfGAP activity, primary screen, biochemical, fluorescence polarization | ASAP1-stimulated ARF1 GTP hydrolysis, GDP FP detection | AID 624377, 2012 | 0.19% of 360,000 active | inhibition, % at 16.5 µM; in the data active means inhibition above about 25%;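 further: 0% = vehicle with enzyme and substrate and 100% = no enzyme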
pPAFAH confirm – pPAFAH (PLA2G7) enzyme inhibitors, confirmation, biochemical, fluorescence polarization, human | shares compounds with pPAFAH inh | recombinant pPAFAH, FP-Rh probe fluorescence polarization | inhibition, % at 3.39 µM | 72% of 2,300 active | AID 463230, 2010;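 active means mean inhibition of the triplicate above the hit cutoff set for the earlier primary screen, cut at about 25% in these data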;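 further: 0% = enzyme with DMSO and 100% = wells lacking pPAFAH enzyme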
Starred values were filed as active, the others as inactive; . = no result shown.

SMILES	PAFAH1B2 FP inh	PAFAH2 inh	PAFAH1B3 FP inh	pPAFAH inh	ARFGAP1 inhibitor	ASAP1 GAP inh	others
O=C(OCC(=O)N1CCCCC1)c1cc2ccccc2cc1O	1	3	7	-3	8	12
Cc1cc(/C=C2\SC(=S)NC2=O)c(C)[nH]1	-1	15	12	46*	-3	4	pPAFAH confirm=1
Cc1cc(O)cc(=O)n1-c1ccc(Cl)c(C(F)(F)F)c1	.	.	.	.	-5	-2
O=C(COC(=O)c1cccc(Br)c1)NC1CCCCCCC1	.	.	.	.	0	-2
COc1ccc(CCNc2ncnc3cc(OC)c(OC)cc23)cc1OC	5	7	8	.	4	10
Cc1ccc(C(NC(=O)C(C)C)c2cc([N+](=O)[O-])c3cccnc3c2O)cc1 (stereo not given)	5	17	17	54*	1	15	pPAFAH confirm=74*
C=CCOc1ccc(C(=O)c2ccccc2)c(OCC(=O)NC2(C#N)CCCC2)c1	-3	6	1	35*	7	2	pPAFAH confirm=20
O=c1cc(-c2ccccc2)oc2cc(O)c(O)c(O)c12	3	22	17	56*	0	0	pPAFAH confirm=69*
O=C(COC(=O)CNC(=O)c1ccccc1F)Nc1ccc2c(c1)OCCO2	0	0	2	5	-10	3
O=c1cc(CSc2ccc(S(=O)(=O)N3CCCCC3)cn2)nc2sccn12	25*	6	9	10	4	20
Clc1ccc(CNc2ccc(CNc3ncn[nH]3)cc2)c(Cl)c1	8	1	6	37*	-4	-7	pPAFAH confirm=20
CCN(CC)S(=O)(=O)c1cccc(C(=O)N/N=C/c2ccccn2)c1	2	3	7	3	8	-11
O=C(O)CSCC(=O)N(Cc1ccccc1)c1nc(-c2ccccc2)c(-c2ccccc2)s1	23	-6	3	54*	-16	-5	pPAFAH confirm=54*
COc1ccc([N+](=O)[O-])cc1NC(=O)COC(=O)C=C(C)C	-7	-32	4	2	7	-14
CC(=Nc1ccc(Cl)cc1N)c1c(O)cc(C)oc1=O	.	.	.	.	-7	11
O=c1c2c(nc3cc(-c4ccc(Cl)cc4)[nH]n13)CCS2	32*	20	5	16	-3	1
CCCCCCC12C(=Cc3cc(C)ccc31)c1ccccc1C(CC(=O)NCc1ccccc1)N2C(=O)OC (stereo not given)	.	.	.	.	3	1
Cc1cc(C(=O)CSc2nc(N)cc(=O)[nH]2)c(C)n1-c1ccc(OC(F)F)cc1	0	0	-1	60*	-4	1	pPAFAH confirm=71*
Nc1[nH]c(C(=O)c2ccccc2)c(-c2ccc3ccccc3c2)c1C(=O)NCc1ccc(F)cc1	.	.	.	.	4	-6
Oc1ccc(-c2cn3c(n2)SCC3)cc1O	5	23	12	56*	-12	2	pPAFAH confirm=21
O=C(Nc1ccc(S(=O)(=O)Nc2cnc3ccccc3n2)cc1)c1ccc(Cl)cc1Cl	.	.	.	1	4	-3
Cc1ccc2nc(/C(C#N)=C/c3ccc(O)c(O)c3)[nH]c2c1	23	27	47*	65*	5	7	pPAFAH confirm=79*
COc1cc(C2C(C(=O)c3cc4ccccc4o3)=C(O)C(=O)N2c2cc(C)on2)cc(OC)c1OC (stereo not given)	5	-2	5	8	-3	6
COC(=O)c1c(C)nc2ccccc2c1C(=O)O	-1	-2	7	2	0	-3
COc1ccc(NC(=O)COC(=O)C23CC4CC(CC(O)(C4)C2)C3)cc1Cl	8	20	12	-4	-3	0
SMILES	PAFAH1B2 FP inh	PAFAH2 inh	PAFAH1B3 FP inh	pPAFAH inh	ARFGAP1 inhibitor	ASAP1 GAP inh	others
Cc1noc(C)c1CSCC(=O)N(C)CC(=O)Nc1ccc(F)c(F)c1F	5	5	-1	0	7	6
COc1ccc(CCn2c(O)cc3nn(-c4nc5ccccc5s4)c(=O)c-3c2C)cc1	7	21	15	56*	5	-4	pPAFAH confirm=44*
CCOC(=O)[C@@H]1CSCCS(=O)(=O)N1C(=O)[C@H](CC(C)C)NC(=O)OC(C)(C)C	.	.	.	.	-8	17
COC(=O)c1cc2c(c3c4cc(F)ccc4n(S(=O)(=O)c4cccc(C)c4)c13)C(=O)N(Cc1ccco1)C2	.	.	.	.	4	2
O=C(Oc1ccc(Oc2ccccc2)cc1)N1CCC(O)CC1	-2	26	1	94*	6	10	pPAFAH confirm=92*
Cc1cc(O)cc2c1C1CCC3(C)C(O)CCC3C1C=C2 (stereo not given)	5	-1	2	.	4	13
O=C(COC(=O)c1ccccc1Br)NCc1cccs1	13	19	10	0	-10	-2
C#Cc1cccc(C(=O)NC2CCCN(C3Cc4ccccc4C3)C2)c1 (stereo not given)	-1	10	5	3	-1	-15
O=C(O)c1cccc(NS(=O)(=O)c2cccc3nsnc23)c1	-2	-10	6	6	-4	-3
COc1ccc(NS(=O)(=O)c2cc(NC(=O)Cc3cccs3)ccc2C)cc1	0	-2	11	7	5	-2
CSCCC(NS(=O)(=O)c1ccc(Cl)cc1)C(=O)OCC(=O)N(C(C)C)C(C)C (stereo not given)	5	7	-4	6	-9	9
COc1ccc(N2C3=C(CC4=C2CCCC4=O)C(=O)CCC3)cc1	3	14	14	44*	8	-10	pPAFAH confirm=7
COc1cccc2cc(C(=O)CS(=O)(=O)c3ccc(C(C)(C)C)cc3)c(=O)oc12	42*	15	4	52*	-11	-9	pPAFAH confirm=35*
C[C@H](CO)N1C[C@H](C)[C@@H](CN(C)S(C)(=O)=O)Oc2ccc(NC(=O)Nc3ccc(C(F)(F)F)cc3)cc2C1=O	1	-14	1	44*	12	0	pPAFAH confirm=45*
CC1(c2cc(F)ccc2F)NC(=O)N(CC(=O)Nc2cccc(S(=O)(=O)N3CCCC3)c2)C1=O (stereo not given)	10	-4	10	-1	-9	-8
Cc1ccc(N2NC(=O)/C(=C\c3cc4c(cc3[N+](=O)[O-])OCO4)C2=O)cc1C	16	50*	7	48*	-7	6	pPAFAH confirm=15
Cc1ccc(-c2csc(NS(=O)(=O)c3cccc(F)c3)n2)o1	5	37*	9	47*	-8	-3	pPAFAH confirm=72*
CN1CC(=O)N(CC(=O)NCc2ccc3c(c2)OCO3)C1=O	2	0	1	5	-2	6
